We go through 13 molecules from article PMC3631442 (ACS chemical biology, 2013).

Experiment [1] addresses T1, Bfl-1 (Homo sapiens, UniProt Q16548).
T1 sequence (Q16548 1-151 limits assumed): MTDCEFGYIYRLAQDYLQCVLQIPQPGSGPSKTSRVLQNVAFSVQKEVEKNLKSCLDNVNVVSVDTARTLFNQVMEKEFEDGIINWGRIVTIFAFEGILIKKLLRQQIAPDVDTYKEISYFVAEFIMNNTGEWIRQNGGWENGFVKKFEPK
Description: Fluorescence polarization competition with fluoresceinated Bim BH3. The format is binding.

For experiment [2], the target named is Puma BH3 BH3 (Homo sapiens) (UniProt Q9BXH1). Conditions: cited from earlier work.
Sequence of Puma BH3 BH3 (Homo sapiens) (Q9BXH1 130-155): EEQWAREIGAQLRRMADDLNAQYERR
For experiment [3], the target named is Bid BH3 BH3 (Homo sapiens) (UniProt P55957). The following applies: cited from earlier work.
Sequence of Bid BH3 BH3 (Homo sapiens) (P55957 79-104): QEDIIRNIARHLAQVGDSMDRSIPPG
Experiment [4] has as its target 18-residue fluoresceinated Bim BH3 peptide (human). Nature of the experiment: fluorescence polarisation.
Experiment [5] concerns the target T2, Bfl-1.
T2 sequence (Q16548 whole entry, species assumed, looked up): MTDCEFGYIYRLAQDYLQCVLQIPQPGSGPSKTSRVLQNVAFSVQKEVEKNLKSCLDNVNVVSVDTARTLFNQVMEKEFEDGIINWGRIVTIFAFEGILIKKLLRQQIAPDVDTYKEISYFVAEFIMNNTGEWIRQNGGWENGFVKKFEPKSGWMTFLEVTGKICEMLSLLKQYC
Description: fluorescence polarisation.

For experiment [6], the target named is Bcl-w (UniProt Q92843). Nature of the experiment: fluorescence polarisation. (In fluorescence polarisation assays a small probe gives low polarisation when free and higher when bound to something large.)
Experiment [7] deals with Mcl-1 (Homo sapiens, UniProt Q07820). Description: Fluorescence polarization competition with fluoresceinated Bim BH3. Format: binding.
Sequence of Mcl-1 (Homo sapiens, UniProt Q07820) (Q07820 whole entry): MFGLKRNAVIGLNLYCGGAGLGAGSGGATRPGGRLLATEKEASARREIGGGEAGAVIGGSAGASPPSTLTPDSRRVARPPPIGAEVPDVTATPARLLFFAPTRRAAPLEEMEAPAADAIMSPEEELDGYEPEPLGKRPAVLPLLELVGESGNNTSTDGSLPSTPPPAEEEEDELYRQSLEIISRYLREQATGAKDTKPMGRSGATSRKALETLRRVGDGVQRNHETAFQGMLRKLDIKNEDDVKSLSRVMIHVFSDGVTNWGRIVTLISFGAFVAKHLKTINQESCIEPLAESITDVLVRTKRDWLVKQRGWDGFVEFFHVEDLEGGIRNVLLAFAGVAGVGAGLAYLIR
In experiment [8] the target is Bcl-2 (Homo sapiens, UniProt P10415). The description is as above. The format is binding.
Sequence of Bcl-2 (Homo sapiens, UniProt P10415) (P10415 whole entry): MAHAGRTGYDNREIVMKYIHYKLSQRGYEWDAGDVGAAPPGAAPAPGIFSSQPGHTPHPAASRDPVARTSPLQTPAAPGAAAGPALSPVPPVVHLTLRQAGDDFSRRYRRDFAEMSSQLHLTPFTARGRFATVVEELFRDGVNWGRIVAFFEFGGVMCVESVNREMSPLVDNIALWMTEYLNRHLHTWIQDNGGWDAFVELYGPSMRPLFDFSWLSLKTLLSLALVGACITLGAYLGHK
Experiment [9] deals with Bcl-xL (Homo sapiens, UniProt Q07817). Described as above. The format is binding.
Sequence of Bcl-xL (Homo sapiens, UniProt Q07817) (Q07817 whole entry): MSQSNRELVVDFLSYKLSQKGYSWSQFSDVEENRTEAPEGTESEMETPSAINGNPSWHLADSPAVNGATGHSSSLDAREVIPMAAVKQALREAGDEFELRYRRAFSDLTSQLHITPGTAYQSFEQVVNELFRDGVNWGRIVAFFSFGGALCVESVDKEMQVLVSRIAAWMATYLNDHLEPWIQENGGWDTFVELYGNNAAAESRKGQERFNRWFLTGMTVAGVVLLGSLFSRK
Experiment [10] has as its target T1, Bfl-1. Nature of the experiment: Bio-layer interferometry. Format: binding. The essentials:
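Biotinylated 23-residue test peptide (free N-terminus, amidated C-terminus), at 0.1 mg/ml, loaded on streptavidin biosensors to ~0.42 response units. Protein at 2–3 concentrations (30–250 nM) associated for 10 min, then dissociated for 60 min in 20 mM phosphate, 50 mM NaCl, 0.1% BSA, pH 7.5. Off-rate upper bound taken from signal fluctuation over 1000 s. Association phase fit for kon and Rmax.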

In experiment [11] the target is T3, Bcl-w (Homo sapiens, UniProt Q92843).
T3 sequence (Q92843 1-193): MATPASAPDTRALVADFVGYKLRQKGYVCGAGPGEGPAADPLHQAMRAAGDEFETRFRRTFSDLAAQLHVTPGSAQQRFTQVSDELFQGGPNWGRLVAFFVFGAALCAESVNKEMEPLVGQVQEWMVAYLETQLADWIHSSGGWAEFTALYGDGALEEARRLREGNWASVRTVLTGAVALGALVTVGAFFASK
Description: Fluorescence polarization competition with fluoresceinated Bim BH3. The format is binding.

For experiment [12], the target named is T4, Bcl-2 (UniProt P10415 1-239). Description: fluorescence polarisation.
T4 sequence (P10415 whole entry): as the sequence (P10415 whole entry) above
Experiment [13] deals with T5, Bcl-xL (UniProt Q07817-1 1-233). Nature of the experiment: fluorescence polarisation.
T5 sequence (Q07817 whole entry): as the sequence (Q07817 whole entry) above
For experiment [14], the target named is T6, Bcl-w (UniProt Q92843 1-193). Nature of the experiment: fluorescence polarisation.
The target of experiment [15] is T7, Mcl-1 (UniProt Q07820 1-350). Nature of the experiment: fluorescence polarisation.
T7 sequence (Q07820 whole entry): as the sequence (Q07820 whole entry) above
Experiment [16] addresses T2, Bfl-1. Nature of the experiment: fluorescence polarisation. The source holds these as a separate data set.
The target of experiment [17] is T5, Bcl-xL. Description: BLI. (Biolayer interferometry detects binding as a change in optical thickness at a sensor tip.)
The target in experiment [18] is T7, Mcl-1. Description: BLI.
The target of experiment [19] is T4, Bcl-2. Description: fluorescence polarisation. The source holds these as a separate data set.
The target in experiment [20] is T6, Bcl-w. Description: fluorescence polarisation. This is another data set of the same source.

No end group written: not given here. *: point of attachment. Biotin = O=C1N[C@H]2[C@H](CS[C@H]2CCCCC(=O)*)N1; PEG4 = NCCOCCOCCOCCOCCC(=O)O

The Ki is the equilibrium dissociation constant of an inhibitor or competing ligand from its target. Read a low Ki as tighter binding. What is called Kd is the constant that tells how readily two partners part at equilibrium. A word on the koff: it is a measure of how fast the partners let go of each other.

With Ac-RPEIWLAQYLRRLGDQINAYYAR-NH2 [FD1], the affinity on Bfl-1 [1], expressed as Ki, was 0.7 ± 0.2 nM.
As to Bfl-1 (from UniProt Q16548), the Kd in experiment [2] and in [3] was 50 nM each time.
For Bfl-1 (domain or fragment), the equilibrium dissociation constant (Kd) in [4] was determined as 4 nM.
In the experiment with Bfl-1 [5], Bim_D3fK with E3gV (peptide) returned a fold increase in binding against Bim D3fK of 2 fold. This molecule also had a fold weakening of binding against Bim D3fK with Bcl-w [6] of 2.5 fold.
As for RPEIWMAQVLRRFGDLLNAYYAR [FD2], the inhibitory constant (Ki) at Mcl-1 [7] was 1 ± 0.1 nM; at Bfl-1 [1], 3.8 ± 0.7 nM. At Bfl-1 [1] (from competition FP Ki values), the “specificity for Bfl-1 over Bcl-xL, Bcl-2 and Bcl-w” value was 4-60 fold.
As to Ac-RPEIWIAQGLRRIGDTWNAYYAR-NH2 [FW1], the Ki on Bcl-2 [8] and on Bcl-xL [9] was 20 to 30 nM in each case. In addition, on Bfl-1 [1] (from competition FP Ki values), the “fold lower Ki for Bfl-1 compared to Bcl-w” value is recorded as ~ 37 fold.
As for Ac-RPEIWIAQELRRAGDVLNAYYAR-NH2 [FA1], at Bfl-1 [10], the Kd is ≤ 0.3 nM. Besides, on Bfl-1 [10] (pH 7.5, read-out: upper limit on koff, dissociation of Bfl-1 from surface-bound peptide), the dissociation rate constant (koff) was ≤ 1.5e-05 s⁻¹. The values for the Ki on Mcl-1 [7] and on Bcl-w [11] were 1 ± 0.1 nM and 2 ± 1 nM, respectively.

B1: FD1 (peptide)
peptide: Ac-RPEIWLAQYLRRLGDQINAYYAR-NH2
B1: the Ki was determined as 7 nM in the experiment with Bcl-2 [12]; 5 nM with Bcl-xL [13]; 12 nM in the experiment with Bcl-w [14]; 0.1 nM with Mcl-1 [15]; 0.7 nM in the experiment with Bfl-1 [16].

B2: FA1 (unlabeled, 23 residues) (peptide)
peptide: Ac-RPEIWIAQELRRAGDVLNAYYAR-NH2
Regarding B2, the Ki with Bcl-2 [12] was determined as 313 nM; with Bcl-xL [13] it was 8 nM.

B3: FW1 (unlabeled, 23 residues) (peptide)
peptide: Ac-RPEIWIAQGLRRIGDTWNAYYAR-NH2
Regarding B3, the inhibition constant (Ki) with Bcl-2 [12] amounted to 31 nM; with Bcl-xL [13], 20 nM; with Bcl-w [14], 298 nM; with Mcl-1 [15], 0.2 nM.

B4: FD2 (peptide)
peptide: H-RPEIWMAQVLRRFGDLLNAYYAR-OH
B4: the Ki in the experiment with Bcl-2 [12] came out at 223 nM; with Bcl-xL [13] it was 18 nM; in the experiment with Bcl-w [14], 104 nM; in the experiment with Bfl-1 [16], 3.8 nM.

B5: Biotinylated FA1 (peptide)
peptide: {Biotin-PEG4}-RPEIWIAQELRRAGDVLNAYYAR-NH2
SMILES: CC[C@H](C)[C@H](NC(=O)[C@H](Cc1c[nH]c2ccccc12)NC(=O)[C@@H](NC(=O)[C@H](CCC(=O)O)NC(=O)[C@@H]1CCCN1C(=O)[C@H](CCCNC(=N)N)NC(=O)CCOCCOCCOCCOCCNC(=O)CCCC[C@@H]1SC[C@@H]2NC(=O)N[C@@H]21)[C@@H](C)CC)C(=O)N[C@@H](C)C(=O)N[C@@H](CCC(N)=O)C(=O)N[C@@H](CCC(=O)O)C(=O)N[C@@H](CC(C)C)C(=O)N[C@@H](CCCNC(=N)N)C(=O)N[C@@H](CCCNC(=N)N)C(=O)N[C@@H](C)C(=O)NCC(=O)N[C@@H](CC(=O)O)C(=O)N[C@H](C(=O)N[C@@H](CC(C)C)C(=O)N[C@@H](CC(N)=O)C(=O)N[C@@H](C)C(=O)N[C@@H](Cc1ccc(O)cc1)C(=O)N[C@@H](Cc1ccc(O)cc1)C(=O)N[C@@H](C)C(=O)N[C@@H](CCCNC(=N)N)C(N)=O)C(C)C
As to B5, the Kd with Bcl-xL [17] is ~33 nM; with Mcl-1 [18], ~6 nM.

B6: 18-residue fluoresceinated Bim BH3 peptide (peptide)
peptide: Ac-IWIAQELRRIGDEFNAYY-NH2
modifications: also: fluoresceinated, site not given here
With B6, the dissociation constant (Kd) with Bcl-2 [19] came to 5 nM; with Bcl-w [20], 15 nM.
